# Source: ChEMBL document CHEMBL4196080, “Identification of small-molecule inhibitors of USP2a” (Eur J Med Chem, 2018)
# Active and inactive are the calls of the source. No cut-off for these calls is given here.
# How the values were obtained:
# [1] = target: T1, Ubiquitin carboxyl-terminal hydrolase 2 (Homo sapiens, UniProt O75604); test: (§1) Inhibition of human USP2a (258 to 605 residues) expressed in Escherichia coli BL21(DE3) using Ub-AMC as substrate incubated for 30 mins measured at 30 secs interval by fluorescence assay
# T1 sequence (O75604 whole entry): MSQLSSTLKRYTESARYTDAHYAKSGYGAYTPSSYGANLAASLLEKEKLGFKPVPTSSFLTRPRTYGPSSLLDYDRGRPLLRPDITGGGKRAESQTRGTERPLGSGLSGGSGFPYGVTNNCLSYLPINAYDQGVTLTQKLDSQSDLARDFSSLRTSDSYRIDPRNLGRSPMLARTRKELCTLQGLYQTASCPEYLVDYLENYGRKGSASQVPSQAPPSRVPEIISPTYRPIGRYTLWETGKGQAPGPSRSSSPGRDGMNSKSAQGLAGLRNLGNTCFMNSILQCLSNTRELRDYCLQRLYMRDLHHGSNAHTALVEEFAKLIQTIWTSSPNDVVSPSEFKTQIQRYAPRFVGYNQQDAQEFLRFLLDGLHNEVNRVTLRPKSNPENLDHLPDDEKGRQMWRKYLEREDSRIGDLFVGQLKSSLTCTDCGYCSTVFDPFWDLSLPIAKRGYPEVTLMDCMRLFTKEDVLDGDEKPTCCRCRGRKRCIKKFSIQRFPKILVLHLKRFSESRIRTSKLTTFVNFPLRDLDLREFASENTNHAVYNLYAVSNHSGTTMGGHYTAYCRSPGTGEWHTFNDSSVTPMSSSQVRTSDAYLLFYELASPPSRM
# Method in brief: (§2)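 USP2a purified by Ni-chelate, Q-Sepharose flow-through and gel filtration in PBS pH 7.4 with 5 mM DTT. Enzyme at 10 nM in 50 mM Tris/HCl pH 7.5, 1 mM EDTA, 1 mM MgCl2, preincubated 30 min with compound. Ub-AMC 500 nM then added. Fluorescence (ex 355/em 460 nm) read every 30 s. Turbidity checked at 600 nm. Excess wild-type ubiquitin served as positive control. Percent inhibition was fitted to dose-response curves.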
# [2] = target: T2, Ubiquitin carboxyl-terminal hydrolase 2 (Homo sapiens) (UniProt O75604); test: (§3) Binding affinity to 15N-Gly/Cys/Ser/Trp-labeled human USP2a expressed in Escherichia coli BL21(DE3) assessed as change in chemical shift by NMR method
# T2 sequence (whole entry): T1 sequence (O75604 whole entry)
# Method in brief: (§4)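 Selectively 15N-Gly/Cys/Ser/Trp-labeled USP2a from gel filtration in PBS pH 7.4 with 5 mM DTT, with 10% D2O added for lock. Ligand stock was 50 mM in d6-DMSO. Titration run in three steps at protein:compound ratios 1:1, 1:5 and 1:15. Binding followed as cross-peak shifts.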
# [3] = target: T2, Ubiquitin carboxyl-terminal hydrolase 2 (Homo sapiens); test: as §1; method in brief: as §2
# [4] = target: T2, Ubiquitin carboxyl-terminal hydrolase 2 (Homo sapiens); test: Inhibition of USP2a in human HCT116 cells assessed as downregulation of cycline D1 expression at 20 uM after 48 hrs by Western blot analysis; type: cell-based
# Method in brief: (§5)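 HCT 116 and MCF-7 cells were exposed to 20 μM compound or an equivalent DMSO portion and cultured for 48 h. Cyclin D1 levels were then assessed by western blot.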
# [5] = target: T2, Ubiquitin carboxyl-terminal hydrolase 2 (Homo sapiens); test: Inhibition of USP2a in human MCF7 cells assessed as downregulation of cycline D1 expression at 20 uM after 48 hrs by Western blot analysis; type: cell-based; method in brief: as §5
# [6] = target: Ubiquitin carboxyl-terminal hydrolase 7 (Homo sapiens) (UniProt Q93009); test: Inhibition of human USP7 (208 to 561 residues) catalytic domain expressed in Escherichia coli BL21(DE3) at 10 uM using Ub-AMC as substrate incubated for 30 mins measured at 30 secs interval by fluorescence assay
# Method in brief: (§6)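 GST-tagged USP7 catalytic domain (208-561) was expressed at 16 °C overnight. Tag removed with PreScission protease, then purified by Q-Sepharose, Mono Q and gel filtration in 50 mM Tris/HCl, 150 mM NaCl, 2 mM DTT. Activity measured by Ub-AMC hydrolysis (500 nM substrate, ex 355/em 460 nm, 30 s reads) after 30 min preincubation with compound. Values are mean ± SD.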
# [7] = target: T2, Ubiquitin carboxyl-terminal hydrolase 2 (Homo sapiens); test: Inhibition of human USP2a (258 to 605 residues) expressed in Escherichia coli BL21(DE3) at 2000 uM using Ub-AMC as substrate incubated for 30 mins measured at 30 secs interval by fluorescence assay; method in brief: as §2
# [8] = target: Ubiquitin carboxyl-terminal hydrolase 7 (Homo sapiens) (UniProt Q93009); test: Inhibition of human USP7 (208 to 561 residues) catalytic domain expressed in Escherichia coli BL21(DE3) at 10 to 2000 uM using Ub-AMC as substrate incubated for 30 mins measured at 30 secs interval by fluorescence assay; method in brief: as §6
# [9] = target: T1, Ubiquitin carboxyl-terminal hydrolase 2; test: as §3; method in brief: as §4
# Chain of Ubiquitin carboxyl-terminal hydrolase 7 (Homo sapiens) (Q93009 whole entry, looked up, the tested form may be a part): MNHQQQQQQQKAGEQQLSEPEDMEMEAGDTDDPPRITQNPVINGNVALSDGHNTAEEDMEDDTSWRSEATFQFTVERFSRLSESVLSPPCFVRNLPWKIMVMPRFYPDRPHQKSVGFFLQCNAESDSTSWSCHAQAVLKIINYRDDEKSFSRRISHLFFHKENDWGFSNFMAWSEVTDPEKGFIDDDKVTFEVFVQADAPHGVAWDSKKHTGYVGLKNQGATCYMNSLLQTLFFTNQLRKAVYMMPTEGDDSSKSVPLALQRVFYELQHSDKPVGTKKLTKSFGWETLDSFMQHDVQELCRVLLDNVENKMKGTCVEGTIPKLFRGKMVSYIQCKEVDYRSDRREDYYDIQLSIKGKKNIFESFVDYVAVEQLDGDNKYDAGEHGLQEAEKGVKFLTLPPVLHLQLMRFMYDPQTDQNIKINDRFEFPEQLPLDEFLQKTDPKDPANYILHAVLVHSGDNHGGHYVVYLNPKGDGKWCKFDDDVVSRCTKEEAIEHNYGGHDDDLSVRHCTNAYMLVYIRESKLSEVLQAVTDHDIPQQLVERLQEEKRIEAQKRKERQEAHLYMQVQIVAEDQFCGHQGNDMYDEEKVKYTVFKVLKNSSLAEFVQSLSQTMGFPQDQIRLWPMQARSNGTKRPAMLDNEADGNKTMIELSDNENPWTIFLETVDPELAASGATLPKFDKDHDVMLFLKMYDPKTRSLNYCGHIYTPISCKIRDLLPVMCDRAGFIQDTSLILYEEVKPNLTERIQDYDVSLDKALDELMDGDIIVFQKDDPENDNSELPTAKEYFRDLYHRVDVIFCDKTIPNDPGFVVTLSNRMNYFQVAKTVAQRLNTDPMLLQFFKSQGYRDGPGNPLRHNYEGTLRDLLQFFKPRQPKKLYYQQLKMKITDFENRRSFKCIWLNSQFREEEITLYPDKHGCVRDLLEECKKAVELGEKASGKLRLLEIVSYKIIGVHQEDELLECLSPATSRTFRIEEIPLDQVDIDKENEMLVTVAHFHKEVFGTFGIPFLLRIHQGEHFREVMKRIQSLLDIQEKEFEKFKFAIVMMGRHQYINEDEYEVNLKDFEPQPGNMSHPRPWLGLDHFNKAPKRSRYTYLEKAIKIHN
Compound,IC50 ([1]; read-out: IC50) [µM],IC50 [1],further results
CCCn1nc(C(=O)OCc2cc(-c3cccs3)on2)c2ccccc2c1=O,> 100,,
CN1CCOc2cc(C#N)ccc21,,Not Active,
CSc1nnc(-n2cccc2)s1,,,Activity [2]: inactive
O=C(O)c1cc(-c2cccs2)on1,,Not Active,
O=C(OCc1cc(-c2cccs2)on1)c1ccc(S(=O)(=O)N2CCOCC2)cc1,,Not Active,
Cc1c(CO)cnn1-c1ccccc1,,Not Active,
NCc1ccc(-c2csnn2)cc1,> 5000,,
NC(=O)c1c(NC(=O)COCc2cc(-c3cccs3)on2)sc2c1CCCC2,3.3,,inhibition [3]: Dose-dependent effect; inhibition [4]: Active; inhibition [5]: Active; inhibition [6]: inactive
Cc1cc(C#N)cc(C)c1O,> 5000,,
O=C(O)COCc1cc(-c2cccs2)on1,,Not Active,
Nc1ccc(-c2cnco2)cc1,,,Activity [2]: inactive
COC(=O)c1ccc2cc[nH]c2c1,,,Activity [2]: inactive
O=C(O)CNC(=O)c1cc(-c2cccs2)on1,,Not Active,
COc1ccc(N2CC(C(=O)OCc3cc(-c4cccs4)on3)CC2=O)cc1 (stereo unspecified),,Not Active,
CC(Oc1ccc(C#N)cc1)C(=O)OCc1cc(-c2cccs2)on1 (stereo unspecified),> 50,,
Nc1cc(-c2ccccc2)n[nH]1,> 5000,,Activity [2]: inactive
COc1ccc2c(c1)CCCC2=O,,,Activity [2]: inactive
CC(C)(C)OC(=O)CNC(=O)c1cc(-c2cccs2)on1,,Not Active,
NC(=O)c1c(N)sc2c1CCCC2,8.7,,
OCc1cc(-c2cccs2)on1,1300,,inhibition [7]: Active; inhibition [8]: inactive; inhibition [4]: inactive; inhibition [5]: inactive; Kd [9]: 900 µM
Cl.NCc1ccc(Cc2cccs2)cc1,,Not Active,
